Laboratory results from ChEMBL document CHEMBL1144182, “Antimicrobial and cytotoxic arylazoenamines. Part III: antiviral activity of selected classes of arylazoenamines” (Bioorg Med Chem, 2008).
Activity calls are given as the source filed them. The rule behind the calls is not given here.

Legend:
[1] = Cytotoxicity against mock-infected MDBK cells assessed as reduction in cell viability after 96 hrs by MTT assay; type: cell-based, Bos taurus; conditions: cattle
In short: (§1)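 Cytotoxicity run in parallel with the antiviral assays. MDBK seeded at 6 × 10^5 and BHK at 1 × 10^6 cells/mL in maintenance medium with or without serial compound dilutions. Incubated 48–96 h at 37 °C, 5% CO2, then viability read by MTT. CC50 is the concentration reducing mock-infected cell viability by 50%.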

[2] = Cytotoxicity against mock-infected human MT4 cells assessed as reduction in cell viability after 96 hrs by MTT assay; type: cell-based
In short: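 Exponentially growing MT-4 cells seeded at 1 × 10^5 cells/mL in RPMI-1640 with 10% FCS, penicillin and streptomycin, with or without serial compound dilutions. Incubated at 37 °C, 5% CO2; viability read by MTT after 96 h. CC50 is the concentration reducing mock-infected cell viability by 50%.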

[3] = tested on: Respiratory syncytial virus; experiment: Antiviral activity against RSV infected in Vero76 cells assessed as reduction in virus plaque formation after 4 days by MTT assay; type: functional, organism-based; conditions: human respiratory syncytial virus, Vero 76, 96 h
[4] = tested on: Human immunodeficiency virus 1; experiment: Antiviral activity against HIV1 infected in MT4 cells assessed as virus-induced cytopathogenicity after 4 days; type: functional, organism-based
[5] = Cytotoxicity against mock-infected BHK cells assessed as reduction in cell viability after 96 hrs by MTT assay; type: cell-based, Mesocricetus auratus; conditions: hamster; in short: as §1
Poliovirus 1 = experiment: Antiviral activity against Sb1 virus infected in Vero76 cells assessed as reduction in virus plaque formation after 4 days by MTT assay; type: functional, organism-based; conditions: Enterovirus C, Sabin, Vero 76, 96 h
[6] = tested on: Bovine viral diarrhea virus 1; experiment: Antiviral activity against BVDV infected in MDBK cells assessed as protection against virus-induced cytopathogenicity after 4 days by MTT assay; type: functional, organism-based; conditions: Bovine viral diarrhea virus isolates and strains, 96 h
In short: (§2)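 MDBK (BVDV) or BHK-21 (YFV) cells were seeded at 3 × 10^4 or 5 × 10^4 cells/well respectively and grown overnight to confluent monolayers at 37 °C in 5% CO2. Monolayers were infected at m.o.i. 0.01 in serum-free medium. After 1 h, MEM Earle's with 1% FCS was added, with or without serial compound dilutions. After 3–4 days at 37 °C, viability was read by MTT. EC50 was taken as 50% protection from virus-induced cytopathogenicity.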

[7] = tested on: Vesicular stomatitis virus; experiment: Antiviral activity against VSV infected in Vero76 cells assessed as reduction in virus plaque formation after 4 days by MTT assay; type: functional, organism-based; conditions: Vero 76
Coxsackievirus B2 = experiment: Antiviral activity against CVB2 infected in Vero76 cells assessed as reduction in virus plaque formation after 4 days by MTT assay; type: functional, organism-based; conditions: Enterovirus B, Vero 76, 96 h
Yellow fever virus = experiment: Antiviral activity against YFV infected in BHK21 cells assessed as protection against virus-induced cytopathogenicity after 4 days by MTT assay; type: functional, organism-based; conditions: BHK-21, 96 h; in short: as §2
Vaccinia virus = experiment: Antiviral activity against VV infected in Vero76 cells assessed as reduction in virus plaque formation after 4 days by MTT assay; type: functional, organism-based; conditions: Orthopoxvirus vaccinia; Vero 76
[8] = Cytotoxicity against mock-infected african green monkey Vero76 cells assessed as reduction in cell viability after 96 hrs by MTT assay; type: cell-based, Vero; conditions: chlorocebus sabaeus

| SMILES | CC50 at 96 h [1] [µM] | CC50 at 96 h [2] [µM] | EC50 [3] [µM] | Activity [4] | CC50 at 96 h [5] [µM] | EC50 (Poliovirus 1) [µM] | EC50 [6] [µM] | Activity [7] | EC50 (Coxsackievirus B2) [µM] | EC50 (Yellow fever virus) [µM] | Activity (Vaccinia virus) | CC50 at 96 h [8] [µM] |
| --- | --- | --- | --- | --- | --- | --- | --- | --- | --- | --- | --- | --- |
| CN1CCC/C1=C\N=N\c1cccc([N+](=O)[O-])c1 | > 100 | 25 | > 100 | inactive | > 100 | > 100 | 5.5 | inactive | > 100 | > 100 | inactive | > 100 |
| CCOC(=O)c1ccc(/N=N/C=C/N2CCCC2)cc1 | 100 | 26 | > 100 | inactive | > 100 | > 100 | > 100 | inactive | 50 | > 100 | inactive | > 100 |
| C(=C\N1CCOCC1)/N=N/c1ccccc1 | 28 | 7 | 15 | inactive | > 100 | > 30 | > 28 | inactive | 7 | > 100 | inactive | 30 |
| O=[N+]([O-])c1ccc(N2CCN(/C=C/N=N/c3ccccc3)CC2)cc1 | 20 | 41 | 13 | inactive | 48 | > 45 | > 20 | inactive | 14 | 12 | inactive | 45 |
| Brc1cccc(/N=N\C2=C3CCCCN3CCC2)c1 | 10 | 9 | > 100 | inactive | 49 | > 100 | > 10 | inactive | 18 | > 49 | inactive | > 100 |
| c1ccc2c(/N=N\C3=C4CCCN4CCC3)cccc2c1 | 91 | 18 | > 90 | inactive | 51 | > 90 | 3.5 | inactive | 44 | > 51 | inactive | 90 |
| CCOC(=O)c1ccc(/N=N/C=C/N2CCCCC2)cc1 | > 100 | 33 | > 100 | inactive | > 100 | 27 | > 100 | inactive | 35 | > 100 | inactive | > 100 |
| C(=C\N1CCN(c2ncccn2)CC1)/N=N/c1ccccc1 | 10 | 17 | 5 | inactive | 100 | > 55 | > 10 | inactive | 0.9 | > 100 | inactive | 55 |
| Clc1ccc(/N=N\C2=C3CCCN3CCC2)cc1 | 30 | > 100 | > 75 | inactive | 34 | 20 | > 30 | inactive | 10 | > 34 | inactive | 75 |
| O=[N+]([O-])c1cccc(/N=N\C2=C3CCCCN3CCC2)c1 | > 100 | 37 | > 90 | inactive | 87 | 20 | 100 | inactive | 71 | > 87 | inactive | 90 |
| Clc1ccc(/N=N\C2=C3CCCN3CCC2)cc1Cl | 67 | 26 | > 100 | inactive | 61 | 45 | > 67 | inactive | 30 | > 61 | inactive | > 100 |
